One block for each molecule: values may come before it.
Columns and labels:
[1] = biological target: Kappa-type opioid receptor (Cavia porcellus) (UniProt P41144); assay: Inhibitory activity for kappa opioid receptor
Mu-type opioid receptor = Mu-type opioid receptor (Homo sapiens, UniProt P35372); assay: Antagonistic activity towards Opioid receptor mu 1; assay type: functional
[2] = biological target: Kappa-type opioid receptor (Cavia porcellus, UniProt P41144); assay: Inhibition of Opioid receptor kappa 1 binding
Method in brief: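 Kappa opioid radioreceptor binding in guinea pig brain homogenate with 3 nM [3H]U69,593 as radioligand, incubated 2.5 h at 25°C. Library mixtures were screened at 4 μg/mL. Data were normalized to percent inhibition using background and total binding.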

Acetylcholinesterase = Acetylcholinesterase (Homo sapiens, UniProt P22303); assay: Enzyme inhibitory activity towards Acetylcholinesterase
[3] = biological target: T1, Adenosine deaminase (Homo sapiens) (UniProt P00813)
T1 sequence (whole entry): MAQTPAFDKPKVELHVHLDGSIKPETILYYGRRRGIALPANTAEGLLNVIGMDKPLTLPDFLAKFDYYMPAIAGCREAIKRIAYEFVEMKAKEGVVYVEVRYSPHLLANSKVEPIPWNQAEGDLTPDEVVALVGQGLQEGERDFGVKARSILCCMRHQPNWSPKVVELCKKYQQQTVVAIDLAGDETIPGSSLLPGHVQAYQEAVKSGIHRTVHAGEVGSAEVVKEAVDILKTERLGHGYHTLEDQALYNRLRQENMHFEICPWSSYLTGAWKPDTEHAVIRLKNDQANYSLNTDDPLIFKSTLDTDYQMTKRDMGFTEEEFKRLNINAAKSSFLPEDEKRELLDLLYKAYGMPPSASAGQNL

[4] = biological target: Sigma non-opioid intracellular receptor 1 (Homo sapiens, UniProt Q99720); assay: Inhibitory activity towards Sigma opioid receptor type 1
[5] = Enzyme inhibitory activity towards Matrix metalloproteases
[6] = biological target: GABA-A receptor; anion channel; assay: Inhibition of binding to GABA-A Benzodiazepine receptor; assay type: protein-complex assay

Chain of Kappa-type opioid receptor (Cavia porcellus) (P41144 whole entry, looked up): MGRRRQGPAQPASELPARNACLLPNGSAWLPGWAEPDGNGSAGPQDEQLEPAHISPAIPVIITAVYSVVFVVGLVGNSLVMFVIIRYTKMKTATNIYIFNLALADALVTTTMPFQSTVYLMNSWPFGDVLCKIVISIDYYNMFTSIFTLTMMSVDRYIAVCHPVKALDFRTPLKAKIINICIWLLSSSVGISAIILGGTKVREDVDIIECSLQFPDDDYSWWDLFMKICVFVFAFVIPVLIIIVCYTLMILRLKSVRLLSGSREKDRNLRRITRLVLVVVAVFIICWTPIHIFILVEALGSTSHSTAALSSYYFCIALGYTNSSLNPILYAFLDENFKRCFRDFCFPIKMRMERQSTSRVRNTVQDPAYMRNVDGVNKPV
Chain of Sigma non-opioid intracellular receptor 1 (Q99720 whole entry): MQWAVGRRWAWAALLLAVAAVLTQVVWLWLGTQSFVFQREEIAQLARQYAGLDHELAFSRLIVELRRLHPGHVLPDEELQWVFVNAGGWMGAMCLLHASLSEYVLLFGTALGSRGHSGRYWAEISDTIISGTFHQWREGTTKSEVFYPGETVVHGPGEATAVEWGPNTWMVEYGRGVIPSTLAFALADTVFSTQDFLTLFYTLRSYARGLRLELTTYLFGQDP
Chain of Mu-type opioid receptor (P35372 whole entry): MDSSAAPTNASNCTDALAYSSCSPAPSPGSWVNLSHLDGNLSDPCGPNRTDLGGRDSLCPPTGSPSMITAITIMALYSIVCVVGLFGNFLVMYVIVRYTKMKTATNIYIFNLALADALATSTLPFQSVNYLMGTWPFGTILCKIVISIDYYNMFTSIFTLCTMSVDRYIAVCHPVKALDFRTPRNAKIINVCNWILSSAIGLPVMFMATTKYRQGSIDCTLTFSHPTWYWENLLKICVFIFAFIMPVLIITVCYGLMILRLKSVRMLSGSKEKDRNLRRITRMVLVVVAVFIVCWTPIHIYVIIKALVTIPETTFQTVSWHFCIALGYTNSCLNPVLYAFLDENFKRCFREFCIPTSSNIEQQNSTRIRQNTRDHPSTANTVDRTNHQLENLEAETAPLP
Chain of Acetylcholinesterase (P22303 whole entry): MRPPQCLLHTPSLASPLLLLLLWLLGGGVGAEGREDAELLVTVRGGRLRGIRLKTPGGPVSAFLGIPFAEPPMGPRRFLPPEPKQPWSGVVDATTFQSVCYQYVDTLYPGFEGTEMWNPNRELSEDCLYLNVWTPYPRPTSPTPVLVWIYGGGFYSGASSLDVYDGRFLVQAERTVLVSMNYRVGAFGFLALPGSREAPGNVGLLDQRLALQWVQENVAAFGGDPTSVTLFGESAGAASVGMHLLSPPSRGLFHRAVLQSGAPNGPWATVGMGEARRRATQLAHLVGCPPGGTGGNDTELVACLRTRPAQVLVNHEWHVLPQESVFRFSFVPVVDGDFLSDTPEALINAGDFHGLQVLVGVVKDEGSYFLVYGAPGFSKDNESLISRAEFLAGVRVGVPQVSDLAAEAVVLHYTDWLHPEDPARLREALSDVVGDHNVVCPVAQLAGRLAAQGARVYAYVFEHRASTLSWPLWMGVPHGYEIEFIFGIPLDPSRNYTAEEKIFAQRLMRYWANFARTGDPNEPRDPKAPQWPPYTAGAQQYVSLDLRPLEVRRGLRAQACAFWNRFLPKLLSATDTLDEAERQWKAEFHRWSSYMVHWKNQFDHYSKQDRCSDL
Chain of Kappa-type opioid receptor (P41144 whole entry): as the sequence (P41144 whole entry, looked up) above

Structure (SMILES): CCCCCC(C)N (stereo not drawn) [TUAMINOHEPTANE]
IC50 (Mu-type opioid receptor): 14 nM

Structure (SMILES): CC(C)C[C@@H]1CN2C(=NC[C@@H]2C2CCCCC2)N1CC1CCC(C)CC1 (stereo partly drawn)
IC50 [2]: 3680 nM
IC50 [1]: 999 nM

Structure (SMILES): NC(=O)O [CARBAMIC ACID]
IC50 (Acetylcholinesterase): 67000 nM

Structure (SMILES): CC(C)C[C@@H]1CN2C(=NC[C@@H]2C2CCCCC2)N1C(C)C12CC3CC(CC(C3)C1)C2 (stereo partly drawn)
IC50 [1]: 1210 nM

Structure (SMILES): C1CCC([C@H]2CN3C(=NC[C@@H]3C3CCCCC3)N2CCC2CC3CCC2C3)CC1 (stereo partly drawn)
IC50 [1]: 560 nM

Structure (SMILES): CC(N1C2=NC[C@H](C3CCCCC3)N2C[C@@H]1C1CCCCC1)C12CC3CC(CC(C3)C1)C2 (stereo partly drawn)
IC50 [1]: 1490 nM

Structure (SMILES): CC(N1C2=NC[C@@H](C3CCCCC3)N2C[C@@H]1C1CCCCC1)C12CC3CC(CC(C3)C1)C2 (stereo partly drawn)
IC50 [1]: > 10000 nM

Structure (SMILES): CC(N1C2=NC[C@H](C)N2C[C@@H]1C1CCCCC1)C12CC3CC(CC(C3)C1)C2 (stereo partly drawn)
IC50 [1]: 1940 nM

Structure (SMILES): C1CCC([C@H]2CN3C(=NC[C@H]3C3CCCCC3)N2CCC2CC3CCC2C3)CC1 (stereo partly drawn)
IC50 [1]: 524 nM

Structure (SMILES): CC(C)C[C@@H]1CN2C(=NC[C@H]2C2CCCCC2)N1CC1CCC(C)CC1 (stereo partly drawn)
IC50 [1]: 738 nM

Structure (SMILES): CC(C)C[C@@H]1CN2C(=NC[C@H]2C2CCCCC2)N1C(C)C12CC3CC(CC(C3)C1)C2 (stereo partly drawn)
IC50 [1]: 1750 nM

More lines, now with the values ahead:

IC50 [1]: 3640 nM
Structure (SMILES): CC(C)C[C@@H]1CN2C(=NC[C@@H]2C)N1C(C)C12CC3CC(CC(C3)C1)C2 (stereo partly drawn)

IC50 [1]: 2310 nM
Structure (SMILES): CC(C)C[C@@H]1CN2C(=NC[C@@H]2C)N1CCC1CC2CCC1C2 (stereo partly drawn)

IC50 [1]: 1770 nM
Structure (SMILES): CC(C)C[C@@H]1CN2C(=NC[C@H]2C2CCCCC2)N1CCCC1CCCCC1

IC50 [1]: 5440 nM
Structure (SMILES): CC(C)C[C@@H]1CN2C(=NC[C@@H]2C)N1CCCC1CCCCC1

Ka [3]: 1e+08 M⁻¹
Structure (SMILES): Nc1ncnc2c1ncn2[C@@H]1O[C@H](CO)[C@@H](O)[C@H]1O

IC50 [4]: 62 nM
Structure (SMILES): O=C1CNC(=O)N1 [HYDANTOIN]

IC50 [5]: 30000 nM
Structure (SMILES): O=C1CNC(=O)CN1 [DIKETOPIPERAZINE]

Ki [6]: 17 nM
Structure (SMILES): O=c1cc(-c2ccccc2)oc2ccccc12 [FLAVONE]

IC50 [1]: 3740 nM
Structure (SMILES): CC(C)C[C@@H]1CN2C(=NC[C@@H]2C2CCCCC2)N1CCCC1CCCCC1

IC50 [1]: 5060 nM
Structure (SMILES): CC1CCC(CN2C3=NC[C@H](C)N3C[C@@H]2C2CCCCC2)CC1 (stereo partly drawn)

IC50 [4]: 56 nM
Structure (SMILES): c1cc2c(cn1)CCCC2 [5,6,7,8-TETRAHYDROISOQUINOLINE]
